# According to ChEMBL document CHEMBL1629697, “Endocannabinoids inhibit the growth of free-living amoebae” (Antimicrob Agents Chemother, 2010):
# Active and inactive are the calls of the source. No cut-off for these calls is given here.
# Key:
# Willaertia magna [1] = assay: Antimicrobial activity against Willaertia magna c2c Maky ATCC PTA-7824 assessed as growth inhibition at 2 ug/ml after 3 days by hemocytometer; format: functional
# Summary of the method: (§1)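 Amoebae maintained at 30°C on E. coli lawns on nonnutrient agar, then axenic at 37°C in SCGYEM. Seeded day 0 at 2 × 10^5 cells/ml in SCGYEM with or without endocannabinoid, added in ethanol (0.05% final); vehicle controls contained ethanol. Tubes incubated slanted at 37°C; cell concentration counted daily by hemocytometer through day 3.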
# Acanthamoeba castellanii [2] = assay: Antimicrobial activity against Acanthamoeba castellanii assessed as decrease in viable cell concentration at 20 ug/ml after 3 days by hemocytometer; format: functional, organism-based; summary of the method: as §1
# Hartmannella vermiformis [3] = assay: Antimicrobial activity against Hartmannella vermiformis assessed as growth inhibition at 5 ug/ml after 3 days by hemocytometer; format: functional; conditions: Vermamoeba vermiformis; summary of the method: as §1
# Willaertia magna [4] = assay: Antimicrobial activity against Willaertia magna c2c Maky ATCC PTA-7824 assessed as growth inhibition at 10 ug/ml upto 3 days by hemocytometer; format: functional; summary of the method: as §1
# Acanthamoeba castellanii [5] = assay: Antimicrobial activity against Acanthamoeba castellanii assessed as growth inhibition at 10 ug/ml after 3 days by hemocytometer relative to control; format: functional; conditions: 72 h; summary of the method: as §1
# Hartmannella vermiformis [6] = assay: Antimicrobial activity against Hartmannella vermiformis after 3 days by hemocytometer; format: functional; conditions: Vermamoeba vermiformis, 72 h; summary of the method: as §1
# Willaertia magna [7] = assay: Antimicrobial activity against Willaertia magna c2c Maky ATCC PTA-7824 after 3 days by hemocytometer; format: functional; conditions: c2c Maky ATCC PTA-7824, 72 h; summary of the method: as §1
# Acanthamoeba castellanii [8] = assay: Antimicrobial activity against Acanthamoeba castellanii assessed as growth inhibition at 10 ug/ml upto 3 days by hemocytometer; format: functional, organism-based; summary of the method: as §1
# Hartmannella vermiformis [9] = assay: Antimicrobial activity against Hartmannella vermiformis assessed as growth inhibition at 2 ug/ml after 3 days by hemocytometer; format: functional; conditions: Vermamoeba vermiformis; summary of the method: as §1
# Willaertia magna [10] = assay: Antimicrobial activity against Willaertia magna c2c Maky ATCC PTA-7824 assessed as decrease in viable cell concentration at 20 ug/ml after 3 days by hemocytometer; format: functional; summary of the method: as §1
# Hartmannella vermiformis [11] = assay: Antimicrobial activity against Hartmannella vermiformis assessed as growth inhibition at 10 ug/ml after 3 days by hemocytometer relative to control; format: functional; conditions: Vermamoeba vermiformis, 72 h, read-out: INH; summary of the method: as §1
# Acanthamoeba castellanii [12] = assay: Antimicrobial activity against Acanthamoeba castellanii assessed as growth inhibition at 5 ug/ml after 3 days by hemocytometer; format: functional, organism-based; summary of the method: as §1
# Hartmannella vermiformis [13] = assay: Antimicrobial activity against Hartmannella vermiformis assessed as growth inhibition at 10 ug/ml upto 3 days by hemocytometer; format: functional; conditions: Vermamoeba vermiformis; summary of the method: as §1
# Acanthamoeba castellanii [14] = assay: Antimicrobial activity against Acanthamoeba castellanii after 3 days by hemocytometer; format: functional, organism-based; conditions: 72 h; summary of the method: as §1
# Willaertia magna [15] = assay: Antimicrobial activity against Willaertia magna c2c Maky ATCC PTA-7824 assessed as growth inhibition at 5 ug/ml after 3 days by hemocytometer; format: functional; summary of the method: as §1
# Hartmannella vermiformis [16] = assay: Antimicrobial activity against Hartmannella vermiformis assessed as decrease in viable cell concentration at 20 ug/ml after 3 days by hemocytometer; format: functional; conditions: Vermamoeba vermiformis; summary of the method: as §1
# Acanthamoeba castellanii [17] = assay: Antimicrobial activity against Acanthamoeba castellanii assessed as growth inhibition at 2 ug/ml after 3 days by hemocytometer; format: functional, organism-based; summary of the method: as §1
# Willaertia magna [18] = assay: Antimicrobial activity against Willaertia magna c2c Maky ATCC PTA-7824 assessed as growth inhibition at 10 ug/ml after 3 days by hemocytometer relative to control; format: functional; conditions: c2c Maky ATCC PTA-7824, 72 h, read-out: INH; summary of the method: as §1
smiles,measurement,setting,value
CCCCC/C=C\C/C=C\C/C=C\C/C=C\CCCC(=O)NCCO [ANANDAMIDE],inhibition,Willaertia magna [1],Active
same,inhibition,Acanthamoeba castellanii [2],Active
same,inhibition,Hartmannella vermiformis [3],Active
same,inhibition,Willaertia magna [4],Active
same,inhibition at 10 µg/mL,Acanthamoeba castellanii [5],68%
same,IC50,Hartmannella vermiformis [6],14 µM
same,IC50,Willaertia magna [7],20 µM
same,inhibition,Acanthamoeba castellanii [8],Active
same,inhibition,Hartmannella vermiformis [9],Active
same,inhibition,Willaertia magna [10],Active
same,inhibition at 10 µg/mL,Hartmannella vermiformis [11],96%
same,inhibition,Acanthamoeba castellanii [12],Active
same,inhibition,Hartmannella vermiformis [13],Active
same,IC50,Acanthamoeba castellanii [14],17 µM
same,inhibition,Willaertia magna [15],Active
same,inhibition,Hartmannella vermiformis [16],Active
same,inhibition,Acanthamoeba castellanii [17],Active
same,inhibition at 10 µg/mL,Willaertia magna [18],58%
